Reference: ChEMBL document CHEMBL5674883, “The Heterochromatin Landscape in Migrating Cells and the Importance of H3K27me3 for Associated Transcriptome Alterations” (Cells, 2018)

Key:
Assay type in all cases: cell-based
[1] = molecular target: T1, RNA polymerase II (Mus musculus) (UniProt P08775+Q8CFI7+P97760+A0A3Q4L2S8+Q80UW8+P61219+P62488+Q923G2+P60898+O08740+Q63871+P62876); experiment: Inhibition of RNA polymerase II in mouse B16-F1 migrating cells assessed as fold change in Mapre3-RNA stability at 0.1 mM measured by ChIP-seq analysis relative to control cells
[2] = molecular target: T1, RNA polymerase II (Mus musculus); experiment: Inhibition of RNA polymerase II in mouse B16-F1 migrating cells assessed as fold change in Borcs8-RNA stability at 0.1 mM measured by […] analysis relative to control cells
Summary of the method: (§1)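 Mouse B16-F1 melanoma cells grown to confluence on fibronectin in DMEM/10% FCS at 37 °C, 7% CO2. Migration induced by multiple scratches and 3 h incubation; unscratched controls. DRB 0.1 mM added 3 h before lysis. RNA from poly A-selected mRNA was sequenced (RNA-seq, three replicates per DRB group). Fold change computed for DRB-treated migrating vs DRB-treated control cells; cutoffs fold change >1.3, FDR <0.05.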

[3] = molecular target: T1, RNA polymerase II (Mus musculus); experiment: Inhibition of RNA polymerase II in mouse B16-F1 migrating cells assessed as fold change in Med25-RNA stability at 0.1 mM measured by ChIP-seq analysis relative to control cells
[4] = molecular target: T1, RNA polymerase II (Mus musculus); experiment: Inhibition of RNA polymerase II in mouse B16-F1 migrating cells assessed as fold change in Rps8-RNA stability at 0.1 mM measured by […] analysis relative to control cells
[5] = molecular target: T1, RNA polymerase II (Mus musculus); experiment: Inhibition of RNA polymerase II in mouse B16-F1 migrating cells assessed as fold change in Trpv2-RNA stability at 0.1 mM measured by […] analysis relative to control cells
[6] = molecular target: T1, RNA polymerase II (Mus musculus); experiment: Inhibition of RNA polymerase II in mouse B16-F1 migrating cells assessed as fold change in Arf6-RNA stability at 0.1 mM measured by […] analysis relative to control cells
[7] = molecular target: T1, RNA polymerase II (Mus musculus); experiment: Inhibition of RNA polymerase II in mouse B16-F1 migrating cells assessed as fold change in Cbx1-RNA stability at 0.1 mM measured by […] analysis relative to control cells
[8] = molecular target: T1, RNA polymerase II (Mus musculus); experiment: Inhibition of RNA polymerase II in mouse B16-F1 migrating cells assessed as fold change in Ets1-RNA stability at 0.1 mM measured by […] analysis relative to control cells; summary of the method: as §1
[9] = molecular target: T1, RNA polymerase II (Mus musculus); experiment: Inhibition of RNA polymerase II in mouse B16-F1 migrating cells assessed as fold change in Pde12-RNA stability at 0.1 mM measured by […] analysis relative to control cells
[10] = molecular target: T1, RNA polymerase II (Mus musculus); experiment: Inhibition of RNA polymerase II in mouse B16-F1 migrating cells assessed as fold change in Rest-RNA stability at 0.1 mM measured by […] analysis relative to control cells
[11] = molecular target: T1, RNA polymerase II (Mus musculus); experiment: Inhibition of RNA polymerase II in mouse B16-F1 migrating cells assessed as fold change in Cenpc1-RNA stability at 0.1 mM measured by […] analysis relative to control cells
[12] = molecular target: Histone-lysine N-methyltransferase EZH2 (Mus musculus) (UniProt Q61188); experiment: Inhibition of EZH2 in mouse B16-F1 migrating cells assessed as fold change in H3K27me3-independent regulated Bnip3-mRNA expression at 3 uM measured by […] analysis relative to control cells
Histone-lysine N-methyltransferase EZH2 (Mus musculus), sequence (Q61188 whole entry): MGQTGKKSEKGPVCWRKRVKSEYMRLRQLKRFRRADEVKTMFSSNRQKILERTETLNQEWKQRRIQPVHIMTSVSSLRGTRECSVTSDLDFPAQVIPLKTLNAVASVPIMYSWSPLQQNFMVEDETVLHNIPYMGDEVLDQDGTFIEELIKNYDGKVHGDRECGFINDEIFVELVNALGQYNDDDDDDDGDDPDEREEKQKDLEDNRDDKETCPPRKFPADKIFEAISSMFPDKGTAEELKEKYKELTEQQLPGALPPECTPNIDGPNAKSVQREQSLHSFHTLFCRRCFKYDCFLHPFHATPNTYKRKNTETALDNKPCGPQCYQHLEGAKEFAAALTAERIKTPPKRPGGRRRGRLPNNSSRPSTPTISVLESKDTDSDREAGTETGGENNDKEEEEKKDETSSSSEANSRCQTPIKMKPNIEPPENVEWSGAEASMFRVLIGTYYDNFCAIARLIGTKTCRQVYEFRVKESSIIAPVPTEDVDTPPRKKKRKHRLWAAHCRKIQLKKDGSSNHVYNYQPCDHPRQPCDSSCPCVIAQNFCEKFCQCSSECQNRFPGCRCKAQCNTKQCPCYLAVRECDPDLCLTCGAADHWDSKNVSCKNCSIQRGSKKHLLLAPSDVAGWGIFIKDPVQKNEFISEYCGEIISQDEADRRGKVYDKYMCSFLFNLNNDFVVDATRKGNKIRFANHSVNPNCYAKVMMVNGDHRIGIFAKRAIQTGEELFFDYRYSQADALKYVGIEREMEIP
Summary of the method: (§2)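 Confluent B16-F1 cells on fibronectin-coated plates were scratched at multiple sites, washed once with DMEM and left to migrate 3 h in growth medium (37 °C, 7% CO2); unscratched cells served as control. GSK343 (3 µM) was added 3 h before lysis. Poly A mRNA was sequenced (RNA-seq), with 5 replicates for untreated and 3 for treated cells. Differential expression was called by linear model with batch correction, at FDR <0.05 and fold change ≥1.3.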

[13] = molecular target: Histone-lysine N-methyltransferase EZH2 (Mus musculus) (UniProt Q61188); experiment: Inhibition of EZH2 in mouse B16-F1 migrating cells assessed as fold change in H3K27me3-independent regulated Csrnp1-mRNA expression at 3 uM measured by […] analysis relative to control cells; summary of the method: as §2
[14] = molecular target: Histone-lysine N-methyltransferase EZH2 (Mus musculus) (UniProt Q61188); experiment: Inhibition of EZH2 in mouse B16-F1 migrating cells assessed as fold change in H3K27me3-independent regulated Cep290-mRNA expression at 3 uM measured by […] analysis relative to control cells; summary of the method: as §2
[15] = molecular target: Histone-lysine N-methyltransferase EZH2 (Mus musculus) (UniProt Q61188); experiment: Inhibition of EZH2 in mouse B16-F1 migrating cells assessed as fold change in H3K27me3-buffered regulated Pygm-mRNA expression at 3 uM measured by […] analysis relative to control cells
Summary of the method: (§3)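 Confluent B16-F1 cells on fibronectin-coated plates, cultured at 37 °C and 7% CO2, were scratched at multiple sites to induce migration. They were then held 3 h in growth medium containing 3 µM GSK343, with the inhibitor added 3 h before lysis. Unscratched cells served as controls. Poly A mRNA was analysed by RNA-seq (n=3 GSK343, n=5 controls). Linear models removed batch effects, and buffered genes were those altered only under GSK343 (FDR <0.05, fold change >1.3).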

[16] = molecular target: Histone-lysine N-methyltransferase EZH2 (Mus musculus) (UniProt Q61188); experiment: Inhibition of EZH2 in mouse B16-F1 migrating cells assessed as fold change in H3K27me3-buffered regulated Ern1-mRNA expression at 3 uM measured by ChIP-seq analysis relative to control cells; summary of the method: as §3
[17] = molecular target: Histone-lysine N-methyltransferase EZH2 (Mus musculus) (UniProt Q61188); experiment: Inhibition of EZH2 in mouse B16-F1 migrating cells assessed as fold change in H3K27me3-buffered regulated Itpk1-mRNA expression at 3 uM measured by […] analysis relative to control cells; summary of the method: as §3
[18] = molecular target: Histone-lysine N-methyltransferase EZH2 (Mus musculus) (UniProt Q61188); experiment: Inhibition of EZH2 in mouse B16-F1 migrating cells assessed as fold change in H3K27me3-buffered regulated Sqle-mRNA expression at 3 uM measured by […] analysis relative to control cells; summary of the method: as §2
[19] = molecular target: Histone-lysine N-methyltransferase EZH2 (Mus musculus) (UniProt Q61188); experiment: Inhibition of EZH2 in mouse B16-F1 migrating cells assessed as fold change in H3K27me3-buffered regulated Pcf11-mRNA expression at 3 uM measured by […] analysis relative to control cells; summary of the method: as §3
[20] = molecular target: Histone-lysine N-methyltransferase EZH2 (Mus musculus) (UniProt Q61188); experiment: Inhibition of EZH2 in mouse B16-F1 migrating cells assessed as fold change in H3K27me3-buffered regulated Dzip3-mRNA expression at 3 uM measured by […] analysis relative to control cells; summary of the method: as §3
[21] = molecular target: Histone-lysine N-methyltransferase EZH2 (Mus musculus) (UniProt Q61188); experiment: Inhibition of EZH2 in mouse B16-F1 migrating cells assessed as fold change in H3K27me3-buffered regulated Gatd1-mRNA expression at 3 uM measured by ChIP-seq analysis relative to control cells; summary of the method: as §3
[22] = molecular target: Histone-lysine N-methyltransferase EZH2 (Mus musculus) (UniProt Q61188); experiment: Inhibition of EZH2 in mouse B16-F1 migrating cells assessed as fold change in H3K27me3-buffered regulated Gulp1-mRNA expression at 3 uM measured by […] analysis relative to control cells; summary of the method: as §3
[23] = molecular target: Histone-lysine N-methyltransferase EZH2 (Mus musculus) (UniProt Q61188); experiment: Inhibition of EZH2 in mouse B16-F1 migrating cells assessed as fold change in H3K27me3-buffered regulated Tcf7l1-mRNA expression at 3 uM measured by […] analysis relative to control cells; summary of the method: as §2
[24] = molecular target: Histone-lysine N-methyltransferase EZH2 (Mus musculus) (UniProt Q61188); experiment: Inhibition of EZH2 in mouse B16-F1 migrating cells assessed as fold change in H3K27me3-buffered regulated Rhobtb3-mRNA expression at 3 uM measured by […] analysis relative to control cells; summary of the method: as §2

Compound `OC[C@H]1O[C@@H](n2cnc3cc(Cl)c(Cl)cc32)[C@H](O)[C@@H]1O` has a log2FC [1] of 0.77, a log2FC [2] of 0.57 and a log2FC [3] of 0.42. For the same compound, the log2FC [4] was 0.41, the log2FC [5] was 0.41 and the log2FC [6] was -0.51. The log2FC [7] was -0.56, the log2FC [8] was -0.65 and the log2FC [9] was -0.77. It also gave a log2FC [10] of -0.79 and a log2FC [11] of -0.84.

For `CCCc1cc(C)[nH]c(=O)c1CNC(=O)c1cc(-c2ccnc(N3CCN(C)CC3)c2)cc2c1cnn2C(C)C`, the log2FC [12] was 0.68, the log2FC [13] was 0.64 and the log2FC [14] was -0.62. The log2FC [15] was 0.85, the log2FC [16] was 0.72 and the log2FC [17] was 0.51. The log2FC [18] was 0.39, the log2FC [19] was -0.39 and the log2FC [20] was -0.4. The log2FC [21] was -0.43, the log2FC [22] was -0.44 and the log2FC [23] was -0.48. It also gave a log2FC [24] of -0.62.
